According to ChEMBL document CHEMBL5058577, “EUbOPEN Chemogenomics Library 2 (Multiplex)” (2022):

System: Fibroblast
Assay: Multiplex assay against human fibroblast
Type: toxicity, cell-based
Outline: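 Live cells were stained at seeding with Hoechst33342, BioTracker Green Microtubule Cytoskeleton Dye, MitoTracker Red and Annexin V Alexa Fluor 680, then imaged on a CQ1 microscope at 37°C and 5% CO2 after compound addition. CellPathfinder machine-learning gating split cells into Hoechst high-intensity objects or normal cells. Normal cells were split into healthy, pyknosed or fragmented nuclei, and pyknosed cells into mitotic or apoptotic. Tubulin, mitochondrial-mass and membrane-permeability phenotypes are per cents of healthy-nucleus cells.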

[1] = 12 h, 1 µM, compound concentration 1 uM, replicate 1
[2] = 12 h, 1 µM, compound concentration 1 uM, replicate 2
[3] = 12 h, 10 µM, compound concentration 10 uM, replicate 1
[4] = 12 h, 10 µM, compound concentration 10 uM, replicate 2
[5] = 24 h, 1 µM, compound concentration 1 uM, replicate 1
[6] = 24 h, 1 µM, compound concentration 1 uM, replicate 2
[7] = 24 h, 10 µM, compound concentration 10 uM, replicate 1
[8] = 24 h, 10 µM, compound concentration 10 uM, replicate 2
[9] = 48 h, 1 µM, compound concentration 1 uM, replicate 1
[10] = 48 h, 1 µM, compound concentration 1 uM, replicate 2
[11] = 48 h, 10 µM, compound concentration 10 uM, replicate 1
[12] = 48 h, 10 µM, compound concentration 10 uM, replicate 2

With `N#Cc1cc(F)cc(-c2nc(-c3ccc(F)cn3)no2)c1` the “Population Apoptotic (%)” value [1] was 28%, the “Population Fragmented Nuclei (%)” value [1] was 21% and the “Population Healthy Nuclei (%)” value [1] was 63%. For the same compound, the “Population Hoechst High Intensity Objects (%)” value [1] was 0%, the “Population Membrane Permeable-Phenotype (%)” value [1] was 2% and the “Population Mitochondria Different-Phenotype (%)” value [1] was 5%. The “Population Mitotic Cells (%)” value [1] was 71%, the “Population Normal (%)” value [1] was 100% and the “Population Pyknosed Nuclei (%)” value [1] was 15%. For the same compound, the “Population Tubulin-Different-Phenotype (%)” value [1] was 22%, the “Total Cell Count” value [1] was 136 and the “Population Apoptotic (%)” value [2] was 38%. The “Population Fragmented Nuclei (%)” value [2] was 32%, the “Population Healthy Nuclei (%)” value [2] was 37% and the “Population Hoechst High Intensity Objects (%)” value [2] was 6%. For the same compound, the “Population Membrane Permeable-Phenotype (%)” value [2] was 15%, the “Population Mitochondria Different-Phenotype (%)” value [2] was 6% and the “Population Mitotic Cells (%)” value [2] was 61%. The “Population Normal (%)” value [2] was 93%, the “Population Pyknosed Nuclei (%)” value [2] was 29% and the “Population Tubulin-Different-Phenotype (%)” value [2] was 48%. The “Total Cell Count” value [2] was 93, the “Population Apoptotic (%)” value [3] was 48% and the “Population Fragmented Nuclei (%)” value [3] was 15%. For the same compound, the “Population Healthy Nuclei (%)” value [3] was 67%, the “Population Hoechst High Intensity Objects (%)” value [3] was 1% and the “Population Membrane Permeable-Phenotype (%)” value [3] was 2%. For the same compound, the “Population Mitochondria Different-Phenotype (%)” value [3] was 5%, the “Population Mitotic Cells (%)” value [3] was 51% and the “Population Normal (%)” value [3] was 98%. For the same compound, the “Population Pyknosed Nuclei (%)” value [3] was 17%, the “Population Tubulin-Different-Phenotype (%)” value [3] was 23% and the “Total Cell Count” value [3] was 179. For the same compound, the “Population Apoptotic (%)” value [4] was 28%, the “Population Fragmented Nuclei (%)” value [4] was 42% and the “Population Healthy Nuclei (%)” value [4] was 32%. For the same compound, the “Population Hoechst High Intensity Objects (%)” value [4] was 8%, the “Population Membrane Permeable-Phenotype (%)” value [4] was 9% and the “Population Mitochondria Different-Phenotype (%)” value [4] was 12%. For the same compound, the “Population Mitotic Cells (%)” value [4] was 72%, the “Population Normal (%)” value [4] was 91% and the “Population Pyknosed Nuclei (%)” value [4] was 24%. The “Population Tubulin-Different-Phenotype (%)” value [4] was 36%, the “Total Cell Count” value [4] was 110 and the “Population Apoptotic (%)” value [5] was 40%. For the same compound, the “Population Fragmented Nuclei (%)” value [5] was 19%, the “Population Healthy Nuclei (%)” value [5] was 68% and the “Population Hoechst High Intensity Objects (%)” value [5] was 2%. For the same compound, the “Population Membrane Permeable-Phenotype (%)” value [5] was 1%, the “Population Mitochondria Different-Phenotype (%)” value [5] was 3% and the “Population Mitotic Cells (%)” value [5] was 60%. The “Population Normal (%)” value [5] was 97%, the “Population Pyknosed Nuclei (%)” value [5] was 11% and the “Population Tubulin-Different-Phenotype (%)” value [5] was 18%. For the same compound, the “Total Cell Count” value [5] was 131, the “Population Apoptotic (%)” value [6] was 27% and the “Population Fragmented Nuclei (%)” value [6] was 39%. For the same compound, the “Population Healthy Nuclei (%)” value [6] was 38%, the “Population Hoechst High Intensity Objects (%)” value [6] was 7% and the “Population Membrane Permeable-Phenotype (%)” value [6] was 12%. The “Population Mitotic Cells (%)” value [6] was 72%, the “Population Normal (%)” value [6] was 92% and the “Population Pyknosed Nuclei (%)” value [6] was 22%. The “Population Tubulin-Different-Phenotype (%)” value [6] was 58%, the “Total Cell Count” value [6] was 88 and the “Population Apoptotic (%)” value [7] was 70%. For the same compound, the “Population Fragmented Nuclei (%)” value [7] was 12%, the “Population Healthy Nuclei (%)” value [7] was 70% and the “Population Hoechst High Intensity Objects (%)” value [7] was 4%. For the same compound, the “Population Membrane Permeable-Phenotype (%)” value [7] was 0%, the “Population Mitochondria Different-Phenotype (%)” value [7] was 6% and the “Population Mitotic Cells (%)” value [7] was 29%. The “Population Normal (%)” value [7] was 95%, the “Population Pyknosed Nuclei (%)” value [7] was 16% and the “Population Tubulin-Different-Phenotype (%)” value [7] was 22%. The “Total Cell Count” value [7] was 170, the “Population Apoptotic (%)” value [8] was 35% and the “Population Fragmented Nuclei (%)” value [8] was 47%. The “Population Healthy Nuclei (%)” value [8] was 33%, the “Population Hoechst High Intensity Objects (%)” value [8] was 11% and the “Population Membrane Permeable-Phenotype (%)” value [8] was 5%. For the same compound, the “Population Mitochondria Different-Phenotype (%)” value [8] was 11%, the “Population Mitotic Cells (%)” value [8] was 65% and the “Population Normal (%)” value [8] was 88%. For the same compound, the “Population Pyknosed Nuclei (%)” value [8] was 18%, the “Population Tubulin-Different-Phenotype (%)” value [8] was 41% and the “Total Cell Count” value [8] was 120. For the same compound, the “Population Apoptotic (%)” value [9] was 61%, the “Population Fragmented Nuclei (%)” value [9] was 21% and the “Population Healthy Nuclei (%)” value [9] was 68%. For the same compound, the “Population Hoechst High Intensity Objects (%)” value [9] was 1%, the “Population Membrane Permeable-Phenotype (%)” value [9] was 0% and the “Population Mitochondria Different-Phenotype (%)” value [9] was 3%. For the same compound, the “Population Mitotic Cells (%)” value [9] was 38%, the “Population Normal (%)” value [9] was 98% and the “Population Pyknosed Nuclei (%)” value [9] was 9%. The “Population Tubulin-Different-Phenotype (%)” value [9] was 23%, the “Total Cell Count” value [9] was 137 and the “Population Apoptotic (%)” value [10] was 50%. The “Population Fragmented Nuclei (%)” value [10] was 45%, the “Population Healthy Nuclei (%)” value [10] was 32% and the “Population Hoechst High Intensity Objects (%)” value [10] was 5%. For the same compound, the “Population Membrane Permeable-Phenotype (%)” value [10] was 3%, the “Population Mitochondria Different-Phenotype (%)” value [10] was 7% and the “Population Mitotic Cells (%)” value [10] was 50%. For the same compound, the “Population Normal (%)” value [10] was 94%, the “Population Pyknosed Nuclei (%)” value [10] was 22% and the “Population Tubulin-Different-Phenotype (%)” value [10] was 57%. For the same compound, the “Total Cell Count” value [10] was 85, the “Population Apoptotic (%)” value [11] was 84% and the “Population Fragmented Nuclei (%)” value [11] was 20%. The “Population Healthy Nuclei (%)” value [11] was 63%, the “Population Hoechst High Intensity Objects (%)” value [11] was 7% and the “Population Membrane Permeable-Phenotype (%)” value [11] was 0%. For the same compound, the “Population Mitochondria Different-Phenotype (%)” value [11] was 11%, the “Population Mitotic Cells (%)” value [11] was 16% and the “Population Normal (%)” value [11] was 92%. For the same compound, the “Population Pyknosed Nuclei (%)” value [11] was 16%, the “Population Tubulin-Different-Phenotype (%)” value [11] was 28% and the “Total Cell Count” value [11] was 162. For the same compound, the “Population Apoptotic (%)” value [12] was 50%, the “Population Fragmented Nuclei (%)” value [12] was 44% and the “Population Healthy Nuclei (%)” value [12] was 38%. The “Population Hoechst High Intensity Objects (%)” value [12] was 5%, the “Population Membrane Permeable-Phenotype (%)” value [12] was 15% and the “Population Mitochondria Different-Phenotype (%)” value [12] was 5%. The “Population Mitotic Cells (%)” value [12] was 50%, the “Population Normal (%)” value [12] was 94% and the “Population Pyknosed Nuclei (%)” value [12] was 17%. The “Population Tubulin-Different-Phenotype (%)” value [12] was 50% and the “Total Cell Count” value [12] was 110.
